The text below walks through data of article PMC8790780 (Chemistry (Weinheim an der Bergstrasse, Germany), 2021).

Each structure is given as a SMILES string.

One assay concerns HT29 cells. Nature of the assay: Cell viability assay. Format: cell-based. The note with it: Homo sapiens, HT-29, 72 h, read-out: HT29 [IC50 in μM].
The next assay deals with Hsp90β (Homo sapiens, UniProt P08238). The assay can be described thus: Fluorescence polarization. The format is binding. (In general: In fluorescence polarisation assays a small probe gives low polarisation when free and higher when bound to something large.)
Chain of Hsp90β (P08238 whole entry): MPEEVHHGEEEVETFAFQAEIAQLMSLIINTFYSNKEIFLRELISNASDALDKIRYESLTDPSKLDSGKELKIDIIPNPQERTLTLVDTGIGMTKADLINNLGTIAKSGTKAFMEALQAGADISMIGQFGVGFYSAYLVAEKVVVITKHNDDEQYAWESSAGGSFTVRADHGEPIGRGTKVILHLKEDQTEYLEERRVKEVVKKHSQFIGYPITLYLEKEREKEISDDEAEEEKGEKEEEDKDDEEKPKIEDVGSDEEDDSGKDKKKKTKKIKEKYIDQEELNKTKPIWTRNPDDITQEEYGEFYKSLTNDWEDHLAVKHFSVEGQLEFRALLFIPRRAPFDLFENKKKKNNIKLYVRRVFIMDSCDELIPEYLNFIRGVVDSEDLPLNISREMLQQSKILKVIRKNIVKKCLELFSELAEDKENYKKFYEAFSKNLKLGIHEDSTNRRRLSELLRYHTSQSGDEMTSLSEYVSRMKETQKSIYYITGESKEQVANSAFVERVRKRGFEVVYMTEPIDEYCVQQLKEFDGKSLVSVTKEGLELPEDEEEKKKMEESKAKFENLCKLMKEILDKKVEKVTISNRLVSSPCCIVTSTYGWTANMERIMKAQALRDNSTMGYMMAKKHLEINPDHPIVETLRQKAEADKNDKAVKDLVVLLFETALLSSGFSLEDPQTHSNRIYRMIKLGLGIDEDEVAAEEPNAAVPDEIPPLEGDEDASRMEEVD
For the next assay, the target named is Hsp90α (Homo sapiens, UniProt P07900). Nature of the assay: Fluorescence polarization. Format: binding.
Assay [1] concerns Hsp90 client proteins in HT-29 cell line. Nature of the assay: Western blot analysis of client proteins in HT-29 cell lysates. Format: cell-based, human. The note with it: HT-29, 24 h, 5-50 μM. Put shortly:
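HT29 cells grown in RPMI with 10% FBS and 1% Pen-Strep. At ~70% confluence they were treated for 24 h with test compound (5, 10, 20, 30, 40, 50 μM) or GDA 500 nM. Cells were lysed in RIPA with protease/phosphatase inhibitors and spun 12,000g for 25 min at 4°C. BCA-normalized protein was run on 10% SDS-PAGE, transferred to PVDF, and detected with specific antibodies, HRP secondary and chemiluminescence.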

Another assay deals with NCI-H1299 cells. The assay can be described thus: Cell viability assay. Format: cell-based. The note with it: Homo sapiens, NCI-H1299, 72 h, read-out: NCI—H1299 [IC50 in μM].

What is called IC50 is the concentration that inhibits the measured activity by half. As to `CC(C)c1cc(C(=O)N2Cc3ccccc3C2)c(O)c2ccoc12` [Compound 5, (4-Hydroxy-7-isopropylbenzofuran-5-yl)(isoindolin-2-yl) methanone], the IC50 in the assay with HT29 cells came to 18.8 ± 2.6 µM. Also, at Hsp90β, the IC50 came out at 270 ± 90 nM and the “selectivity for Hsp90β versus Hsp90α” value is given as ~ 370 fold. The compound also returned a Selectivity at Hsp90β (Hsp90β versus Hsp90α, from FP IC50 values) above 370. Also, the IC50 on Hsp90α is above 100 µM. Moreover, on Hsp90α (FP assay, SAR discussion), the “binding affinity for Hsp90α (in words)” value is recorded as “no measurable affinity”. In assay [1], the Erk5 total level entry is given as “decreased at higher concentrations”, the Her-2 total level result was “decreased at higher concentrations”, the Hsp70 level result is listed as “appear to be induced” and the “survivin protein expression level (Hsp90α-dependent client)” value is “remained unaffected until higher concentrations”. Besides, in assay [1] (dose dependent), the “Akt protein level (Hsp90β-dependent client)” value was “induced the degradation” and the “CDK4 protein level (Hsp90β-dependent client)” value is recorded as “induced the degradation”. Also, in the assay on NCI-H1299 cells, the 50% inhibitory concentration (IC50) came out at 17.5 ± 0.42 µM.
